Reference: ChEMBL document CHEMBL4665669, “Novel tertiary sulfonamide derivatives containing benzimidazole moiety as potent anti-gastric cancer agents: Design, synthesis and SAR studies” (Eur J Med Chem, 2019)
The source made the active and inactive calls. The calls are words filed in the database; no cut-off is given here.

Assays:
MGC-803 [1] = assay: Cell cycle arrest at G2 phase in human MGC-803 cells assessed as downregulation of CDK1 level at 0.5 to 1.5 umol/L after 48 hrs by Western blot analysis; assay type: functional, cell-based; details: dose micromol/L 0.5-1.5, time 48.0 hrs
In short: (§1)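 Western blot. Cells were treated with compound concentrations or DMSO for 48 h, then lysed, and lysates were denatured, run on SDS-PAGE and transferred to nitrocellulose. After blocking in 5% skimmed milk, membranes were incubated with primary antibodies at 4 °C for 8 h, then secondary antibodies, with ECL detection.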

MGC-803 [2] = assay: Anticancer activity against human MGC-803 cells assessed as cell growth at 0.5 to 1.5 umol/L after 48 hrs by MTT assay relative to control; assay type: functional; details: dose micromol/L 0.5-1.5
SGC-7901 [3] = assay: Induction of apoptosis in human SGC-7901 cells assessed as downregulation of XIAP level at 0.5 to 1.5 umol/L after 48 hrs Western blot analysis; assay type: functional, cell-based; details: dose micromol/L 0.5-1.5, time 48.0 hrs; in short: as §1
PC-3 = assay: Anticancer activity against human PC-3 cells assessed as inhibition of cell proliferation after 48 hrs by MTT assay; assay type: functional, cell-based; details: PC-3, 48 h
In short: (§2)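 MTT assay with 48 h compound exposure. MTT solution was then added and incubated 4 h at 37 °C, the supernatant discarded and formazan dissolved in DMSO, with absorbance read at 490 nm. IC50 values were calculated from three independent experiments, reported as mean SD.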

HGC-27 [4] = assay: Induction of apoptosis in human HGC-27 cells assessed as downregulation of Bcl-2 level at 0.5 to 1.5 umol/L after 48 hrs Western blot analysis; assay type: functional, cell-based; details: dose micromol/L 0.5-1.5, time 48.0 hrs; in short: as §1
SGC-7901 [5] = assay: Induction of apoptosis in human SGC-7901 cells assessed as cleavage of PARP at 0.5 to 1.5 umol/L after 48 hrs Western blot analysis; assay type: functional, cell-based; details: dose micromol/L 0.5-1.5, time 48.0 hrs; in short: as §1
SGC-7901 [6] = assay: Induction of apoptosis in human SGC-7901 cells assessed as downregulation of Mcl-1 level at 0.5 to 1.5 umol/L after 48 hrs Western blot analysis; assay type: functional, cell-based; details: dose micromol/L 0.5-1.5, time 48.0 hrs; in short: as §1
MGC-803 [7] = assay: Inhibition of Ras/Raf/MEK/ERK signalling pathway in human MGC-803 cells assessed as decrease in ERK1/2 phosphorylation after 48 hrs by Western blot analysis; assay type: cell-based; details: dose micromol/L 0.5-1.5, time 48.0 hrs
In short: (§3)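 Cells treated with graded concentrations or DMSO for 48 h, then harvested and lysed. Lysates denatured, resolved by SDS-PAGE and transferred to nitrocellulose. Membranes blocked with 5% skimmed milk and probed with primary antibodies at 4 °C for 8 h, then with secondary antibodies. Bands detected by ECL.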

SGC-7901 [8] = assay: Induction of apoptosis in human SGC-7901 cells assessed as cleavage of caspase-7 at 0.5 to 1.5 umol/L after 48 hrs Western blot analysis; assay type: functional, cell-based; details: dose micromol/L 0.5-1.5, time 48.0 hrs; in short: as §1
MGC-803 [9] = assay: Inhibition of Akt/mTOR signalling pathway in human MGC-803 cells assessed as decrease in AKT phosphorylation at Ser473 residue at 0.5 to 1.5 umol/L after 48 hrs by Western blot analysis; assay type: cell-based; details: dose micromol/L 0.5-1.5, time 48.0 hrs; in short: as §3
SGC-7901 [10] = assay: Inhibition of Ras/Raf/MEK/ERK signalling pathway in human SGC-7901 cells assessed as decrease in c-Raf phosphorylation after 48 hrs by Western blot analysis; assay type: cell-based; details: dose micromol/L 0.5-1.5, time 48.0 hrs; in short: as §3
SGC-7901 [11] = assay: Cell cycle arrest in human SGC-7901 cells assessed as accumulation at G2/M phase at 0.5 to 1.5 umol/L after 48 hrs by RNase/propidium iodide staining based flow cytometry; assay type: functional; details: dose micromol/L 0.5-1.5, time 48.0 hrs
In short: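 MGC-803, SGC-7901 and HGC-27 cells were seeded in 6-well plates and treated 48 h with compound or DMSO. Cells were then harvested and fixed in 70% cold ethanol at 4 °C for 8 h, and cell-cycle phase distribution was quantified by flow cytometry.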

[12] = Selectivity index, ratio of IC50 for human GES1 cells to IC50 for human SGC-7901 cells assessed as inhibition of cell proliferation after 48 hrs by MTT assay
In short: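 Fold selectivity is the IC50 in GES-1 normal gastric epithelial cells divided by the IC50 in the gastric cancer line (HGC-27, MGC-803 or SGC-7901). Both IC50s come from 48 h exposure, MTT (4 h, 37 °C), DMSO solubilisation and 490 nm absorbance, with three independent experiments.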

HGC-27 [13] = assay: Inhibition of Ras/Raf/MEK/ERK signalling pathway in human HGC-27 cells assessed as downregulation of FoxO3a expression at 0.5 to 1.5 umol/L after 48 hrs by Western blot analysis; assay type: cell-based; details: dose micromol/L 0.5-1.5, time 48.0 hrs; in short: as §3
MGC-803 [14] = assay: Inhibition of Ras/Raf/MEK/ERK signalling pathway in human MGC-803 cells assessed as decrease in c-Raf phosphorylation after 48 hrs by Western blot analysis; assay type: cell-based; details: dose micromol/L 0.5-1.5, time 48.0 hrs; in short: as §3
SGC-7901 [15] = assay: Cell cycle arrest at M phase in human SGC-7901 cells assessed as upregulation of p-Histone-3 level at 0.5 to 1.5 umol/L after 48 hrs by Western blot analysis; assay type: functional, cell-based; details: dose micromol/L 0.5-1.5, time 48.0 hrs; in short: as §1
HGC-27 [16] = assay: Cell cycle arrest at G2 phase in human HGC-27 cells assessed as downregulation of Cyclin B level at 0.5 to 1.5 umol/L after 48 hrs by Western blot analysis; assay type: functional, cell-based; details: dose micromol/L 0.5-1.5, time 48.0 hrs; in short: as §1
HGC-27 [17] = assay: Induction of apoptosis in human HGC-27 cells assessed as downregulation of XIAP level at 0.5 to 1.5 umol/L after 48 hrs Western blot analysis; assay type: functional, cell-based; details: dose micromol/L 0.5-1.5, time 48.0 hrs; in short: as §1
SGC-7901 [18] = assay: Inhibition of Akt/mTOR signalling pathway in human SGC-7901 cells assessed as decrease in AKT phosphorylation at Ser473 residue at 0.5 to 1.5 umol/L after 48 hrs by Western blot analysis; assay type: cell-based; details: dose micromol/L 0.5-1.5, time 48.0 hrs; in short: as §3
HGC-27 [19] = assay: Induction of apoptosis in human HGC-27 cells assessed as downregulation of Mcl-1 level at 0.5 to 1.5 umol/L after 48 hrs Western blot analysis; assay type: functional, cell-based; details: dose micromol/L 0.5-1.5, time 48.0 hrs; in short: as §1
MCF7 = assay: Anticancer activity against human MCF7 cells assessed as inhibition of cell proliferation after 48 hrs by MTT assay; assay type: functional, cell-based; details: MCF7, 48 h; in short: as §2
SGC-7901 [20] = assay: Inhibition of Ras/Raf/MEK/ERK signalling pathway in human SGC-7901 cells assessed as downregulation of c-Myc expression at 0.5 to 1.5 umol/L after 48 hrs by Western blot analysis; assay type: cell-based; details: dose micromol/L 0.5-1.5, time 48.0 hrs; in short: as §3
MGC-803 [21] = assay: Induction of apoptosis in human MGC-803 cells assessed as increase in nucleus concentration at 0.5 to 1.5 umol/L after 48 hrs by imaging analysis; assay type: functional, cell-based; details: dose micromol/L 0.5-1.5, time 48.0 hrs
MGC-803 [22] = assay: Induction of apoptosis in human MGC-803 cells assessed as cleavage of PARP at 0.5 to 1.5 umol/L after 48 hrs Western blot analysis; assay type: functional, cell-based; details: dose micromol/L 0.5-1.5, time 48.0 hrs; in short: as §1
SGC-7901 [23] = assay: Cell cycle arrest at G2 phase in human SGC-7901 cells assessed as downregulation of Cyclin B level at 0.5 to 1.5 umol/L after 48 hrs by Western blot analysis; assay type: functional, cell-based; details: dose micromol/L 0.5-1.5, time 48.0 hrs; in short: as §1
SGC-7901 [24] = assay: Anticancer activity against human SGC-7901 cells assessed as cell growth at 0.5 to 1.5 umol/L after 48 hrs by MTT assay relative to control; assay type: functional; details: dose micromol/L 0.5-1.5
HGC-27 [25] = assay: Anticancer activity against human HGC-27 cells assessed as inhibition of cell proliferation after 48 hrs by MTT assay; assay type: functional, cell-based; in short: as §2
HGC-27 [26] = assay: Induction of apoptosis in human HGC-27 cells assessed as cleavage of PARP at 0.5 to 1.5 umol/L after 48 hrs Western blot analysis; assay type: functional, cell-based; details: dose micromol/L 0.5-1.5, time 48.0 hrs; in short: as §1
MGC-803 [27] = assay: Inhibition of Ras/Raf/MEK/ERK signalling pathway in human MGC-803 cells assessed as downregulation of FoxO3a expression at 0.5 to 1.5 umol/L after 48 hrs by Western blot analysis; assay type: cell-based; details: dose micromol/L 0.5-1.5, time 48.0 hrs; in short: as §3

Question: Which Activity (MGC-803 [1]) does the source give for COc1cc(N(Cc2nc3ccccc3[nH]2)S(=O)(=O)c2ccc(C)cc2)cc(OC)c1OC here?
Answer: Active

Question: What about the “fold change (FC)” value (MGC-803 [2]) of the same compound?
Answer: <2

Question: What about the Activity (SGC-7901 [3]) of the same compound?
Answer: Active

Question: What about the IC50 (PC-3) of the same compound?
Answer: 3.34 µM

Question: What about the Activity (HGC-27 [4]) of the same compound?
Answer: Active

Question: And the Activity (SGC-7901 [5])?
Answer: Active

Question: What about the Activity (SGC-7901 [6]) of the same compound?
Answer: Active

Question: And the inhibition (MGC-803 [7])?
Answer: Dose-dependent effect

Question: What about the Activity (SGC-7901 [8]) of the same compound?
Answer: Active

Question: And the inhibition (MGC-803 [9])?
Answer: Active

Question: And the inhibition (SGC-7901 [10])?
Answer: Dose-dependent effect

Question: What about the Activity (SGC-7901 [11]) of the same compound?
Answer: Active

Question: What about the “Ratio IC50” value [12] of the same compound?
Answer: 6.6

Question: What about the inhibition (HGC-27 [13]) of the same compound?
Answer: Active

Question: What about the inhibition (MGC-803 [14]) of the same compound?
Answer: Dose-dependent effect

Question: What about the Activity (SGC-7901 [15]) of the same compound?
Answer: Active

Question: And the Activity (HGC-27 [16])?
Answer: Active

Question: What about the Activity (HGC-27 [17]) of the same compound?
Answer: Active

Question: What about the inhibition (SGC-7901 [18]) of the same compound?
Answer: Active

Question: What about the Activity (HGC-27 [19]) of the same compound?
Answer: Active

Question: What about the IC50 (MCF7) of the same compound?
Answer: 5.4 µM

Question: And the inhibition (SGC-7901 [20])?
Answer: Active

Question: What about the Activity (MGC-803 [21]) of the same compound?
Answer: Active

Question: And the Activity (MGC-803 [22])?
Answer: Active

Question: And the Activity (SGC-7901 [23])?
Answer: Active

Question: And the “fold change (FC)” value (SGC-7901 [24])?
Answer: <2

Question: What about the Activity (HGC-27 [25]) of the same compound?
Answer: Dose-dependent effect

Question: What about the IC50 (HGC-27 [25]; HGC-27, 48 h) of the same compound?
Answer: 1.61 µM

Question: And the Activity (HGC-27 [26])?
Answer: Active

Question: And the inhibition (MGC-803 [27])?
Answer: Active
